Data from ChEMBL document CHEMBL4145468, “Synthesis and biological evaluation of new steroidal pyridines as potential anti-prostate cancer agents” (Eur J Med Chem, 2018).

Tests used:
PC-3 = test: Antiproliferative activity against human PC3 cells after 72 hrs by MTT assay; type: functional, cell-based; conditions: PC-3, 72 h
How it was run: (§1)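 Exponentially growing cells, 4×10^3/well, attached 24 h, then medium replaced with fresh medium holding graded compound concentrations for 72 h. MTT (5 mg/mL stock) added for 4 h, formazan dissolved in DMSO, absorbance at 570 nm; IC50 calculated from dose-response data.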

MGC-803 = test: Antiproliferative activity against human MGC803 cells after 72 hrs by MTT assay; type: functional, cell-based; conditions: MGC-803, 72 h; how it was run: as §1
GES1 = test: Antiproliferative activity against human GES-1 cells after 72 hrs by MTT assay; type: cell-based; conditions: GES1, 72 h; how it was run: as §1
ECa-109 cell line = test: Antiproliferative activity against human EC109 cells after 72 hrs by MTT assay; type: functional, cell-based; conditions: ECa-109, 72 h; how it was run: as §1
LNCaP = test: Antiproliferative activity against human LNCAP cells after 72 hrs by MTT assay; type: functional, cell-based; how it was run: as §1

SMILES	IC50 (PC-3) [µM]	IC50 (MGC-803) [µM]	IC50 (LNCaP) [µM]	IC50 (GES1) [µM]	IC50 (ECa-109 cell line) [µM]
CCOc1cc(-c2ccncc2)cc([C@H]2CC[C@H]3[C@@H]4CC=C5C[C@@H](O)CC[C@]5(C)[C@H]4CC[C@]23C)n1	6.37	4.48		15.7	16.6
CCOc1nc([C@H]2CC[C@H]3[C@@H]4CC=C5C[C@@H](O)CC[C@]5(C)[C@H]4CC[C@]23C)cc(-c2ccccc2)c1C#N	4.39	15.8		7.8	13.3
CCOc1nc([C@H]2CC[C@H]3[C@@H]4CC=C5C[C@@H](O)CC[C@]5(C)[C@H]4CC[C@]23C)cc(-c2cccc(Br)c2)c1C#N	9.42	28.5		21.9	> 32
CCOc1nc([C@H]2CC[C@H]3[C@@H]4CC=C5C[C@@H](O)CC[C@]5(C)[C@H]4CC[C@]23C)cc(-c2ccc(S(C)(=O)=O)cc2)c1C#N	> 32	> 32		> 32	> 32
CCOc1nc([C@H]2CC[C@H]3[C@@H]4CC=C5C[C@@H](O)CC[C@]5(C)[C@H]4CC[C@]23C)cc(-c2ccc(Br)cc2)c1C#N	13.7	> 32		> 32	> 32
CCOc1cc(-c2ccc(F)cc2)cc([C@H]2CC[C@H]3[C@@H]4CC=C5C[C@@H](O)CC[C@]5(C)[C@H]4CC[C@]23C)n1	> 32	> 32		> 32	> 32
C[C@]12CC[C@H](O)CC1=CC[C@@H]1[C@@H]2CC[C@]2(C)C(c3cccnc3)=CC[C@@H]12 [ABIRATERONE]	5.94	7.72	3.29	13.1	> 32
CCOc1cc(-c2cccs2)cc([C@H]2CC[C@H]3[C@@H]4CC=C5C[C@@H](O)CC[C@]5(C)[C@H]4CC[C@]23C)n1	15.3	> 32		> 32	17.6
CCOc1nc([C@H]2CC[C@H]3[C@@H]4CC=C5C[C@@H](O)CC[C@]5(C)[C@H]4CC[C@]23C)cc(-c2ccc(C)cc2)c1C#N	> 32	> 32		> 32	> 32
CCOc1cc(-c2cc(F)cc(F)c2)cc([C@H]2CC[C@H]3[C@@H]4CC=C5C[C@@H](O)CC[C@]5(C)[C@H]4CC[C@]23C)n1	16.5	> 32		> 32	> 32
CCOc1nc([C@H]2CC[C@H]3[C@@H]4CC=C5C[C@@H](O)CC[C@]5(C)[C@H]4CC[C@]23C)cc(-c2ccc(F)cc2)c1C#N	> 32	> 32		> 32	> 32
CCOc1nc([C@H]2CC[C@H]3[C@@H]4CC=C5C[C@@H](O)CC[C@]5(C)[C@H]4CC[C@]23C)cc(-c2ccc(Cl)cc2)c1C#N	10.4	> 32		> 32	> 32
CCOc1cc(-c2ncccc2Br)cc([C@H]2CC[C@H]3[C@@H]4CC=C5C[C@@H](O)CC[C@]5(C)[C@H]4CC[C@]23C)n1	13.4	25.8		> 32	> 32

Further lines, with some results ahead:

IC50 (PC-3) [µM]	IC50 (MGC-803) [µM]	IC50 (LNCaP) [µM]	SMILES	IC50 (GES1) [µM]	IC50 (ECa-109 cell line) [µM]
> 32	> 32		CCOc1cc(-c2ccc(S(C)(=O)=O)cc2)cc([C@H]2CC[C@H]3[C@@H]4CC=C5C[C@@H](O)CC[C@]5(C)[C@H]4CC[C@]23C)n1	> 32	31.3
> 32	19.2		CCOc1cc(-c2ccc(Cl)cc2)cc([C@H]2CC[C@H]3[C@@H]4CC=C5C[C@@H](O)CC[C@]5(C)[C@H]4CC[C@]23C)n1	> 32	> 32
24.6	23.7		CCOc1cc(-c2ccc(C#N)cc2)cc([C@H]2CC[C@H]3[C@@H]4CC=C5C[C@@H](O)CC[C@]5(C)[C@H]4CC[C@]23C)n1	> 32	> 32
7.77	13.1		CCOc1nc([C@H]2CC[C@H]3[C@@H]4CC=C5C[C@@H](O)CC[C@]5(C)[C@H]4CC[C@]23C)cc(-c2cccc([N+](=O)[O-])c2)c1C#N	> 32	27.6
> 32	> 32		CCOc1cc(-c2ccc(C)cc2)cc([C@H]2CC[C@H]3[C@@H]4CC=C5C[C@@H](O)CC[C@]5(C)[C@H]4CC[C@]23C)n1	> 32	> 32
5.84	14.7	5.18	CCOc1nc([C@H]2CC[C@H]3[C@@H]4CC=C5C[C@@H](O)CC[C@]5(C)[C@H]4CC[C@]23C)cc(-c2cccnc2)c1C#N	> 32	2.84
6.97	> 32	27.9	CCOc1cc(-c2cccnc2)cc([C@H]2CC[C@H]3[C@@H]4CC=C5C[C@@H](OC(C)=O)CC[C@]5(C)[C@H]4CC[C@]23C)n1	> 32	> 32
21.7	> 32		CCOc1cc(-c2cccc(Br)c2)cc([C@H]2CC[C@H]3[C@@H]4CC=C5C[C@@H](O)CC[C@]5(C)[C@H]4CC[C@]23C)n1	> 32	> 32
> 32	> 32		CCOc1cc(-c2ccc(Br)cc2)cc([C@H]2CC[C@H]3[C@@H]4CC=C5C[C@@H](O)CC[C@]5(C)[C@H]4CC[C@]23C)n1	> 32	> 32
31.1	> 32		CCOc1cc(-c2ccccc2)cc([C@H]2CC[C@H]3[C@@H]4CC=C5C[C@@H](O)CC[C@]5(C)[C@H]4CC[C@]23C)n1	> 32	> 32
12.2	22.3		CCOc1nc([C@H]2CC[C@H]3[C@@H]4CC=C5C[C@@H](O)CC[C@]5(C)[C@H]4CC[C@]23C)cc(-c2ccsc2)c1C#N	30.1	10.6
6.98	23.6		CCOc1nc([C@H]2CC[C@H]3[C@@H]4CC=C5C[C@@H](O)CC[C@]5(C)[C@H]4CC[C@]23C)cc(-c2cccs2)c1C#N	> 32	9.84
10.8	26.1		CCOc1cc(-c2ccco2)cc([C@H]2CC[C@H]3[C@@H]4CC=C5C[C@@H](O)CC[C@]5(C)[C@H]4CC[C@]23C)n1	> 32	26.2
6.99	12.3		CCOc1nc([C@H]2CC[C@H]3[C@@H]4CC=C5C[C@@H](O)CC[C@]5(C)[C@H]4CC[C@]23C)cc(-c2cc(F)cc(F)c2)c1C#N	> 32	20
